Consider 13 molecules from ChEMBL document CHEMBL5223087, “First-in-Class Cyclic Temporin L Analogue: Design, Synthesis, and Antimicrobial Assessment” (J Med Chem, 2021).

Series [1] deals with Staphylococcus aureus. The series can be described thus: Antimicrobial activity against Staphylococcus aureus ATCC 25923 assessed as reduction in bacterial growth incubated for 16 to 18 hrs by microdilution susceptibility test. The class given is functional. As to conditions: time 16-18 hrs. A digest of the protocol:
(§1)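 Broth microdilution in Mueller–Hinton broth. Mid-log bacteria at 1 × 10⁶ CFU/mL final, peptide twofold serial dilutions 100 to 0.78 μM final. Incubated 16–18 h at 37 °C. MIC taken as the lowest concentration giving total (100%) growth inhibition.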

Series [2] has as its system Staphylococcus epidermidis. The series can be described thus: Antimicrobial activity against Staphylococcus epidermidis ATCC 12228 assessed as reduction in bacterial growth incubated for 16 to 18 hrs by microdilution susceptibility test. The class given is functional. As to conditions: time 16-18 hrs. The method in brief:
as §1

The test system of series [3] is Priestia megaterium. The experiment in a line: Antimicrobial activity against Bacillus megaterium Bm11 assessed as reduction in bacterial growth incubated for 16 to 18 hrs by microdilution susceptibility test. The series is classed as functional. The conditions noted are these: time 16-18 hrs. The method in brief:
as §1

The subject of series [4] is Escherichia coli. The series can be described thus: Antimicrobial activity against Escherichia coli ATCC 25922 assessed as reduction in bacterial growth incubated for 16 to 18 hrs by microdilution susceptibility test. The class given is functional. As to conditions: time 16-18 hrs. The method in brief: as §1
Series [5] deals with Pseudomonas aeruginosa. The series can be described thus: Antimicrobial activity against Pseudomonas aeruginosa ATCC 27853 assessed as reduction in bacterial growth incubated for 16 to 18 hrs by microdilution susceptibility test. As to conditions: time 16-18 hrs. The class given is functional. The method in brief: as §1
The subject of series [6] is Acinetobacter baumannii. The series can be described thus: Antimicrobial activity against Acinetobacter baumannii ATCC 19606 assessed as reduction in bacterial growth incubated for 16 to 18 hrs by microdilution susceptibility test. The class given is functional. The conditions noted are these: time 16-18 hrs. The method in brief: as §1
Series [7] deals with HaCaT. The experiment in a line: Cytotoxicity against human HaCaT cells assessed as reduction in cell viability at 25 uM measured after 2 hrs by MTT assay. The class given is toxicity, cell-based. A digest of the protocol:
(§2)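 HaCaT keratinocytes seeded at 4 × 10⁴/well in DMEM with 4 mM glutamine and 2% FBS, no antibiotics, overnight at 37 °C, 5% CO2. Medium replaced with peptide-containing DMEMg for 2 or 24 h. MTT 0.5 mg/mL in Hank's buffer 4 h, formazan dissolved in acidified isopropanol, A570. Viability as % of untreated cells; mean of three independent experiments ± SEM.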

Series [8] deals with HaCaT. The series can be described thus: Cytotoxicity against human HaCaT cells assessed as reduction in cell viability at 50 uM measured after 2 hrs by MTT assay. The class given is toxicity, cell-based. The method in brief:
as §2

In series [9] the test system is HaCaT. The experiment in a line: Cytotoxicity against human HaCaT cells assessed as reduction in cell viability at 50 uM measured after 24 hrs by MTT assay. The series is classed as toxicity, cell-based. The method in brief:
as §2

In brackets after ≈: the same amount, converted by molar mass. Bridge positions count the residues as written; N and C are the ends. Square brackets hold non-standard residues; d marks the D form. Triazole bridges read from a SMILES are 1,4-linked. Peptide text beside a SMILES is read from it. dLys(N3) = [N-]=[N+]=NCCCC[C@@H](N)C(=O)O; Lys(N3) = [N-]=[N+]=NCCCC[C@H](N)C(=O)O; Pra = C#CC[C@H](N)C(=O)O

In the case of `CCC(C)[C@H](NC(=O)[C@H](CCCNC(=N)N)NC(=O)[C@]1(C)CCC/C=C/CCC[C@](C)(NC(=O)[C@H](Cc2ccccc2)NC(=O)[C@H](Cc2c[nH]c3ccccc23)NC(=O)[C@@H]2CCCN2C(=O)[C@@H](NC(=O)[C@@H](N)Cc2ccccc2)C(C)C)C(=O)N[C@@H](CCCCN)C(=O)N[C@@H](Cc2ccccc2)C(=O)N[C@H](CC(C)C)C(=O)N1)C(=O)N[C@@H](CC(C)C)C(N)=O` (some centres undefined), the MIC in series [1] was greater than 100 µM; in series [2], greater than 100 µM; in series [3], 100 µM (≈ 172 µg/mL); in series [4], greater than 100 µM; in series [5], greater than 100 µM; in [6], greater than 100 µM.

As for `CC[C@H](C)[C@@H]1NC(=O)[C@H](CCCNC(=N)N)NC(=O)CNC(=O)[C@H](NC(=O)[C@H](Cc2ccccc2)NC(=O)[C@H](CCCCN)NC(=O)[C@H](CO)NC(=O)[C@H](Cc2ccccc2)NC(=O)[C@H](Cc2c[nH]c3ccccc23)NC(=O)[C@@H]2CCCN2C(=O)[C@@H](NC(=O)[C@@H](N)Cc2ccccc2)C(C)C)CCCCNC(=O)CC[C@@H](C(N)=O)NC1=O`, the MIC in [1], in series [2], in series [4], in series [5] and in series [6] was greater than 100 µM each time.

As for `CC[C@H](C)[C@H](NC(=O)[C@H](CCCNC(=N)N)NC(=O)CNC(=O)[C@@H](CC(C)C)NC(=O)[C@@H]1CCC(=O)NCCCC[C@H](NC(=O)[C@@H]2CCCN2C(=O)[C@@H](NC(=O)[C@@H](N)Cc2ccccc2)C(C)C)C(=O)N[C@@H](Cc2ccccc2)C(=O)N[C@@H](CO)C(=O)N[C@@H](CCCCN)C(=O)N1)C(=O)N[C@@H](CC(C)C)C(N)=O` (H-FVPKFSKE[dL]GRIL-NH2; lactam 4-8), the MIC in series [1], in series [2], in series [3], in series [4], in series [5] and in series [6] was greater than 100 µM in each case.

For the molecule `CC[C@H](C)[C@H](NC(=O)[C@H](CCCNC(=N)N)NC(=O)[C@@H]1CSSC[C@H](NC(=O)[C@H](Cc2ccccc2)NC(=O)[C@H](Cc2c[nH]c3ccccc23)NC(=O)[C@@H]2CCCN2C(=O)[C@@H](NC(=O)[C@@H](N)Cc2ccccc2)C(C)C)C(=O)N[C@@H](CCCCN)C(=O)N[C@@H](Cc2ccccc2)C(=O)N[C@H](CC(C)C)C(=O)N1)C(=O)N[C@@H](CC(C)C)C(N)=O` (H-FVPWFCKF[dL]CRIL-NH2; disulfide 6-10), the MIC in series [1] is 100 µM (≈ 167 µg/mL); in [5], greater than 100 µM.

As for `CC[C@H](C)[C@H](NC(=O)[C@H](CCCNC(=N)N)NC(=O)[C@@H]1CCCCNC(=O)CC[C@H](NC(=O)[C@H](Cc2ccccc2)NC(=O)[C@H](Cc2c[nH]c3ccccc23)NC(=O)[C@@H]2CCCN2C(=O)[C@@H](NC(=O)[C@@H](N)Cc2ccccc2)C(C)C)C(=O)N[C@@H](CCCCN)C(=O)N[C@@H](Cc2ccccc2)C(=O)N[C@H](CC(C)C)C(=O)N1)C(=O)N[C@@H](CC(C)C)C(N)=O` (H-FVPWFEKF[dL]KRIL-NH2; lactam 6-10), the MIC was 25 µM (≈ 42.6 µg/mL) in [4] and greater than 100 µM in series [5]. The figures for the Activity in [7], in series [8] and in series [9] were 60%, less than 40% and less than 20%, respectively.

As to `CC[C@H](C)[C@@H]1NC(=O)[C@H](CCCNC(=N)N)NC(=O)CNC(=O)[C@@H](CC(C)C)NC(=O)[C@H](Cc2ccccc2)NC(=O)[C@H](CCCCN)NC(=O)[C@@H](NC(=O)[C@H](Cc2ccccc2)NC(=O)[C@H](Cc2c[nH]c3ccccc23)NC(=O)[C@@H]2CCCN2C(=O)[C@@H](NC(=O)[C@@H](N)Cc2ccccc2)C(C)C)CCCCNC(=O)CC[C@@H](C(N)=O)NC1=O` (H-FVPWFKKF[dL]GRIE-NH2; lactam 6-13), the MIC in series [1], in [2], in [4], in [5] and in series [6] was greater than 100 µM in each case.

Turning to `CC(C)C[C@H](NC(=O)[C@@H]1CCC(=O)NCCCC[C@H](NC(=O)[C@H](CCCCN)NC(=O)[C@H](CO)NC(=O)[C@H](Cc2ccccc2)NC(=O)[C@H](Cc2c[nH]c3ccccc23)NC(=O)[C@@H]2CCCN2C(=O)[C@@H](NC(=O)[C@@H](N)Cc2ccccc2)C(C)C)C(=O)N[C@H](CC(C)C)C(=O)NCC(=O)N[C@@H](CCCNC(=N)N)C(=O)N1)C(N)=O` (H-FVPWFSKK[dL]GREL-NH2; lactam 8-12), the MIC in [1], in series [2], in [4], in series [5] and in series [6] was greater than 100 µM each time.

Take `CC(C)C[C@H](NC(=O)[C@@H]1CCCCn2cc(nn2)C[C@H](NC(=O)[C@H](CCCCN)NC(=O)[C@H](CO)NC(=O)[C@H](Cc2ccccc2)NC(=O)[C@H](Cc2c[nH]c3ccccc23)NC(=O)[C@@H]2CCCN2C(=O)[C@@H](NC(=O)[C@@H](N)Cc2ccccc2)C(C)C)C(=O)N[C@H](CC(C)C)C(=O)NCC(=O)N[C@@H](CCCNC(=N)N)C(=O)N1)C(N)=O` (H-FVPWFSK[Pra][dL]GR[Lys(N3)]L-NH2; triazole 8-12): the MIC in [1], in series [2] and in series [5] was greater than 100 µM in each case.

For the molecule `CC[C@H](C)[C@@H]1NC(=O)[C@H](CCCNC(=N)N)NC(=O)CNC(=O)[C@@H](CC(C)C)NC(=O)[C@H](Cc2ccccc2)NC(=O)[C@H](CCCCN)NC(=O)[C@@H](NC(=O)[C@H](Cc2ccccc2)NC(=O)[C@H](Cc2c[nH]c3ccccc23)NC(=O)[C@@H]2CCCN2C(=O)[C@@H](NC(=O)[C@@H](N)Cc2ccccc2)C(C)C)Cc2cn(nn2)CCCC[C@@H](C(N)=O)NC1=O` (H-FVPWF[Pra]KF[dL]GRI[Lys(N3)]-NH2; triazole 6-13), the MIC in series [1], in series [2], in series [4], in series [5] and in series [6] was greater than 100 µM throughout.

In the case of `CC[C@H](C)[C@H](NC(=O)[C@H](CCCNC(=N)N)NC(=O)CNC(=O)[C@H]1CCC(=O)NCCCC[C@H](NC(=O)[C@H](Cc2c[nH]c3ccccc23)NC(=O)[C@@H]2CCCN2C(=O)[C@@H](NC(=O)[C@@H](N)Cc2ccccc2)C(C)C)C(=O)N[C@@H](CO)C(=O)N[C@@H](CCCCN)C(=O)N[C@@H](Cc2ccccc2)C(=O)N1)C(=O)N[C@@H](CC(C)C)C(N)=O` (H-FVPWKSKF[dE]GRIL-NH2; lactam 5-9), the MIC in [1] was greater than 100 µM; in series [2], greater than 100 µM; in series [3] it was 100 µM (≈ 159 µg/mL); in series [4] it was greater than 100 µM; in series [5], greater than 100 µM; in series [6] it was greater than 100 µM.

For the molecule `CC(C)C[C@H](NC(=O)[C@@H]1CCC(=O)NCCCC[C@H](NC(=O)[C@H](Cc2c[nH]c3ccccc23)NC(=O)[C@@H]2CCCN2C(=O)[C@@H](NC(=O)[C@@H](N)Cc2ccccc2)C(C)C)C(=O)N[C@@H](CO)C(=O)N[C@@H](CCCCN)C(=O)N[C@@H](Cc2ccccc2)C(=O)N[C@H](CC(C)C)C(=O)NCC(=O)N[C@@H](CCCNC(=N)N)C(=O)N1)C(N)=O` (H-FVPWKSKF[dL]GREL-NH2; lactam 5-12), the MIC was greater than 100 µM in [1]; greater than 100 µM in series [2]; 100 µM (≈ 159 µg/mL) in [3]; greater than 100 µM in [4]; greater than 100 µM in series [5]; greater than 100 µM in series [6].

Turning to `CC[C@H](C)[C@H](NC(=O)[C@H](CCCNC(=N)N)NC(=O)CNC(=O)[C@H]1CCCCn2cc(nn2)C[C@H](NC(=O)[C@H](Cc2c[nH]c3ccccc23)NC(=O)[C@@H]2CCCN2C(=O)[C@@H](NC(=O)[C@@H](N)Cc2ccccc2)C(C)C)C(=O)N[C@@H](CO)C(=O)N[C@@H](CCCCN)C(=O)N[C@@H](Cc2ccccc2)C(=O)N1)C(=O)N[C@@H](CC(C)C)C(N)=O` (H-FVPW[Pra]SKF[dLys(N3)]GRIL-NH2; triazole 5-9), the MIC is greater than 100 µM in series [1]; greater than 100 µM in series [2]; 100 µM (≈ 160 µg/mL) in series [4]; greater than 100 µM in series [5]; 100 µM (≈ 160 µg/mL) in series [6].

For the molecule `CC[C@H](C)[C@H](NC(=O)[C@H](CCCNC(=N)N)NC(=O)CNC(=O)[C@@H](CC(C)C)NC(=O)[C@@H]1CCCCn2cc(nn2)C[C@H](NC(=O)[C@@H]2CCCN2C(=O)[C@@H](NC(=O)[C@@H](N)Cc2ccccc2)C(C)C)C(=O)N[C@@H](Cc2ccccc2)C(=O)N[C@@H](CO)C(=O)N[C@@H](CCCCN)C(=O)N1)C(=O)N[C@@H](CC(C)C)C(N)=O` (H-FVP[Pra]FSK[Lys(N3)][dL]GRIL-NH2; triazole 4-8), the MIC in series [1], in series [2], in series [4], in [5] and in series [6] was greater than 100 µM each time.
